Measurements: ChEMBL document CHEMBL1250485, “Synthesis and activity of endomorphin-2 and morphiceptin analogues with proline surrogates in position 2” (Eur J Med Chem, 2010)
Where a SMILES comes first, the peptide text is derived from it. [ ]: non-standard residue; d: D form. d(β3hP) = O=C(O)C[C@H]1CCCN1; β3hP = O=C(O)C[C@@H]1CCCN1

Columns and labels:
Assay type in all cases: functional, tissue-based
[1] = molecular target: Delta-type opioid receptor (Mus musculus, UniProt P32300); assay: Agonist activity at delta opioid receptor in mouse vas deferens assessed as inhibition of electrically-stimulated muscle contraction
Sequence of Delta-type opioid receptor (P32300 whole entry): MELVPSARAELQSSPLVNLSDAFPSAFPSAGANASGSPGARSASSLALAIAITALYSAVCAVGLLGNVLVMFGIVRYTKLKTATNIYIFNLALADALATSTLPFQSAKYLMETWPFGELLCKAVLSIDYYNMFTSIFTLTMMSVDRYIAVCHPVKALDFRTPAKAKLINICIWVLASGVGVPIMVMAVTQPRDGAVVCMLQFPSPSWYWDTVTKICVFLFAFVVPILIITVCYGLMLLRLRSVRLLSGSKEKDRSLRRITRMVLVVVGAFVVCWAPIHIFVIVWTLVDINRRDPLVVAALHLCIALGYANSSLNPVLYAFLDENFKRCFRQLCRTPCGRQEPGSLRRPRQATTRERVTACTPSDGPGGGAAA
Procedure, shortened: (§1)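 Isolated tissue bioassays used MVD for line 1 and GPI/LMMP for […]. IC50 is the mean of at least four experiments, obtained by nonlinear least-squares fitting to the Hill equation.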

[2] = molecular target: Mu-type opioid receptor (Cavia porcellus, UniProt P97266); assay: Agonist activity at mu opioid receptor in guinea pig ileum assessed as inhibition of electrically-stimulated muscle contraction; procedure, shortened: as §1
Sequence of Mu-type opioid receptor (P97266 whole entry): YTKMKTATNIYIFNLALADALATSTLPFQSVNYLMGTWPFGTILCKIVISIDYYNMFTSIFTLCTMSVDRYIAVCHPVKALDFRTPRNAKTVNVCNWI

[3] = molecular target: Delta-type opioid receptor (Mus musculus) (UniProt P32300); assay: Agonist activity at delta opioid receptor in mouse vas deferens assessed as inhibition of electrically-stimulated muscle contraction at 1 uM
Sequence of Delta-type opioid receptor (Mus musculus) (P32300 whole entry): as the sequence (P32300 whole entry) above

SMILES: NC(=O)[C@H](Cc1ccccc1)NC(=O)[C@H](Cc1ccccc1)NS(=O)(=O)[C@H]1CCN(C(=O)[C@@H](N)Cc2ccc(O)cc2)C1
- IC50 [1]: 530 nM
- IC50 [2]: 260 nM

SMILES: NC(=O)[C@H](Cc1ccccc1)NC(=O)[C@H](Cc1ccccc1)NS(=O)(=O)[C@@H]1CCN(C(=O)[C@@H](N)Cc2ccc(O)cc2)C1
- IC50 [1]: 390 nM
- IC50 [2]: 220 nM

SMILES: NC(=O)[C@H](Cc1ccccc1)NC(=O)[C@H](Cc1ccccc1)NS(=O)(=O)C[C@H]1CCCN1C(=O)[C@@H](N)Cc1ccc(O)cc1
- inhibition [3]: 36%
- IC50 [2]: 2700 nM

SMILES: NC(=O)[C@H]1CCCN1C(=O)[C@H](Cc1ccccc1)NC(=O)C[C@@H]1CCCN1C(=O)[C@@H](N)Cc1ccc(O)cc1 (H-Y[β3hP]F[dP]-NH2)
- inhibition [3]: 33.7%
- IC50 [2]: 1100 nM

SMILES: NC(=O)[C@H](Cc1ccccc1)NC(=O)[C@H](Cc1ccccc1)NS(=O)(=O)C[C@@H]1CCCN1C(=O)[C@@H](N)Cc1ccc(O)cc1
- IC50 [1]: 1100 nM
- IC50 [2]: 730 nM

SMILES: NC(=O)[C@H](Cc1ccccc1)NC(=O)[C@H](Cc1ccccc1)NC(=O)C[C@H]1CCCN1C(=O)[C@@H](N)Cc1ccc(O)cc1
- IC50 [1]: 1900 nM
- IC50 [2]: 420 nM

SMILES: NC(=O)[C@H](Cc1ccccc1)NC(=O)[C@H](Cc1ccccc1)NC(=O)C[C@@H]1CCCN1C(=O)[C@@H](N)Cc1ccc(O)cc1
- IC50 [1]: 1300 nM
- IC50 [2]: 260 nM

SMILES: NC(=O)[C@H]1CCCN1C(=O)[C@H](Cc1ccccc1)NC(=O)C[C@H]1CCCN1C(=O)[C@@H](N)Cc1ccc(O)cc1 (H-Y[d(β3hP)]F[dP]-NH2)
- IC50 [1]: 96 nM
- IC50 [2]: 17 nM
